Activity calls are given as the source filed them. The rule behind the calls is not given here.
Assays:
[1] = system: Rattus norvegicus; test: Anti-diabetic activity against in streptozotocin-induced diabetic Wistar rat model assessed as reduction in blood glucose level at 10 mg/kg, po administered for 21 days measured on day 35 by tail puncture method; assay type: functional, organism-based; conditions: time 35.0 day
How it was run: (§1)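 STZ given on day 1; oral treatment started day 14, with vehicle 0.5% CMC in controls. Six groups: normal, vehicle, STZ, STZ + two test compounds, STZ + pioglitazone. Blood glucose (tail puncture, glucometer) and body weight recorded on days 1, 4, 14 and 35. One-way ANOVA.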

[2] = species on record: Rattus norvegicus; test: Anti-diabetic activity against STZ-induced diabetic Wistar rat model assessed as increase increase in number of eosinophils level; assay type: functional, organism-based
How it was run: (§2)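 STZ-diabetic Wistar rats in six groups (normal, vehicle 0.5% CMC oral, STZ, STZ + test compounds, STZ + pioglitazone); oral treatment started day 14 after STZ on day 1. Markers measured in serum, pancreatic homogenate or whole blood, as named in each line. Groups compared by one-way ANOVA.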

[3] = system: Rattus norvegicus; test: Antidiabetic activity against STZ-induced oxidative stress in Wistar rats model assessed as reduction malondialdehyde level in pancreatic tissue at 10 mg/kg, po administered for 21 days measured on day 35; assay type: functional, organism-based; conditions: time 35.0 day; how it was run: as §2
[4] = species on record: Rattus norvegicus; test: Anti-inflammatory activity in STZ-induced diabetic Wistar rat model assessed as […] level in serum by ELISA method; assay type: functional, organism-based; how it was run: as §2
[5] = Inhibition of porcine pancreatic alpha-amylase using starch as substrate preincubated for 10 min followed by substrate addition and measured after 20 min by absorbance based analysis; set-up: species or system Sus scrofa
How it was run: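 Porcine α-amylase (1 U mL⁻¹) pre-incubated with compound 10 min at 25 °C in phosphate buffer pH 6.8. 1% starch added, then 15 min at 37.5 ± 2 °C. Quenched with DNS reagent, heated 70 °C 20 min, diluted with buffer, A540 read, in triplicate. Final concentrations 100–1 μM from DMSO dilutions; IC50 from a linear fit of % inhibition at y = 50.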

[6] = system: Rattus norvegicus; test: Antidiabetic activity against streptozotocin-induced Wistar rat assessed as increase in PPAR-gamma level at 10 mg/kg, po administered for 21 days measured on day 35 by ELISA analysis; assay type: functional, organism-based; conditions: time 35.0 day; how it was run: as §2
[7] = system: PANC-1; test: Antioxidant activity in human PANC-1 cells assessed as decrease in high glucose induced ROS production by measuring minimum fractional index at 5 uM incubated for 24 hrs by DCFDA-staining based flow cytometry analysis; assay type: functional
How it was run: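 PANC-1 cells (1 × 10⁵/well) grown 24 h at 37 °C, 5% CO₂, then pre-treated 1 h with 5 μM compound. Exposed to glucose (stated 10 μM) for 23 h. Stained with 10 μM DCFH-DA for 30 min at 37 °C, rinsed, and ROS read by flow cytometry as DCFDA/FITC mean fluorescence intensity.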

[8] = system: Rattus norvegicus; test: Antidiabetic activity against STZ-induced oxidative stress in Wistar rats model assessed as increase in SOD level in pancreatic tissue at 10 mg/kg, po administered for 21 days measured on day 35 by absorbance based UV-spectroscopic analysis; conditions: time 35.0 day
[9] = species on record: Rattus norvegicus; test: (§3) Anti-diabetic activity in high glucose induced alpha-amylase expression in fasted STZ-induced diabetic Wistar rat model assessed as alpha-glucosidase level in pancreas by measuring minimum fractional index incubated for 23 hrs and measured after 24 hrs by flow cytometric analysis (reference value: 3063 + 149.2); assay type: functional
[10] = system: Rattus norvegicus; test: Anti-diabetic activity against in streptozotocin-induced diabetic Wistar rat model assessed as reduction in blood glucose level at 10 mg/kg, po administered as single dose and measured upto 120 min by oral glucose tolerance test; assay type: functional, organism-based
How it was run: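 Wistar rats fasted 16 h, given a single oral 10 mg kg⁻¹ dose, then oral glucose 2 g kg⁻¹ immediately. Blood glucose taken by tail puncture with a glucometer at 0, 15, 30, 60, 90 and 120 min. Groups compared by ANOVA.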

[11] = system: PANC-1; test: Inhibition of high glucose induced alpha-amylase expressed in human PANC-1 cells assessed as decrease alpha-glucosidase level by measuring minimum fractional index incubated for 23 hrs and measured after 24 hrs by flow cytometric analysis; assay type: functional, cell-based
[12] = system: PANC-1; test: Cytotoxicity against human PANC-1 cells assessed as inhibition of cell viability at upto 100 uM incubated for 24 hrs by MTT assay; assay type: toxicity, cell-based; conditions: panc-1, 24 h
How it was run: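 PANC-1 cells seeded at 9 × 10³ per well, triplicate, 24 h at 37 °C, 5% CO₂. Treated with 5, 10, 20, 40, 60, 80 and 100 μM for another day. MTT (5 mg mL⁻¹ stock) 3 h at 37 °C, plates centrifuged, formazan dissolved in DMSO 30 min dark, A570. Viability compared by one-way ANOVA with Tukey test.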

[13] = system: Rattus norvegicus; test: Antidiabetic activity against streptozotocin-induced Wistar rat assessed as increase creatinine level in serum at 10 mg/kg, po administered for 21 days measured on day 35; assay type: functional, organism-based; conditions: time 35.0 day; how it was run: as §2
[14] = system: Rattus norvegicus; test: Antioxidant activity in fasted STZ-induced diabetic Wistar rat model assessed as decrease in high glucose induced ROS production in pancreas by measuring minimum fractional index at 10 mg/kg, po administration for 21 days and measured on day 35; assay type: functional; conditions: time 35 day
How it was run: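 Rat pancreas mashed through a 70 μm strainer in FACS buffer. Processed by centrifugation (300 × g and 800 × g, 21 °C), 42% Percoll and 5 min RBC lysis. Cells washed, stained with DCFH-DA, and ROS read on a flow cytometer.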

[15] = species on record: Rattus norvegicus; test: Anti-inflammatory activity in STZ-induced diabetic Wistar rat model assessed as decrease in IL-1beta level in blood by ELISA method
[16] = Toxicity against STZ-induced diabetic Wistar rat model assessed as body weight loss at 10 mg/kg, po measured on day 14; assay type: organism-based; conditions: in vivo, 336 h, time 14 day; how it was run: as §1
[17] = species on record: Rattus norvegicus; test: as §3, with “alpha-amylase” for “alpha-glucosidase”, “2590” for “3063”, “199.74)” for “149.2)”; assay type: functional
[18] = species on record: Rattus norvegicus; test: Anti-diabetic activity against STZ-induced diabetic Wistar rat model assessed as increase increase in number of haemoglobin level; assay type: functional, organism-based; how it was run: as §2
[19] = species on record: Rattus norvegicus; test: Anti-diabetic activity against STZ-induced diabetic Wistar rat model assessed as increase increase in number of lymphocytes level; assay type: functional, organism-based; how it was run: as §2
[20] = species on record: Rattus norvegicus; test: Anti-diabetic activity against STZ-induced diabetic Wistar rat model assessed as increase increase in number of monocytes level; assay type: functional, organism-based; how it was run: as §2
[21] = system: Rattus norvegicus; test: Antidiabetic activity against streptozotocin-induced Wistar rat assessed as reduction in serum ALP level at 10 mg/kg, po administered for 21 days measured on day 35; conditions: time 35.0 day
[22] = biological target: alpha-glucosidase (Saccharomyces cerevisiae); test: Inhibition of Saccharomyces cerevisiae alpha-glucosidase using 4-nitrophenyl-alpha-D-glucopyranoside as substrate incubated with compound for 15 to 20 min by absorbance based analysis
[23] = system: Rattus norvegicus; test: Antidiabetic activity against streptozotocin-induced Wistar rat assessed as change in uric acid level at 10 mg/kg, po administered for 21 days measured on day 35; assay type: functional, organism-based; conditions: time 35.0 day; how it was run: as §2
[24] = system: PANC-1; test: (§4) Anti-diabetic activity against high glucose induced human PANC-1 cells assessed as decrease in glucose induced alpha-glucosidase expression by measuring by measuring minimum fractional index at 5 uM incubated for 23 hrs and measured after 24 hrs by flow cytometric analysis (reference value: 4361 +/- 257.83); assay type: functional
[25] = species on record: Rattus norvegicus; test: Anti-diabetic activity against STZ-induced diabetic Wistar rat model assessed as increase increase in number of neutrophils level; assay type: functional, organism-based; how it was run: as §2
[26] = system: PANC-1; test: as §4, with “alpha-amylase” for “alpha-glucosidase”, “2887” for “4361”, “95.87)” for “257.83)”; assay type: functional

| IC50 [5] [µM] | Compound | Activity [1] | Activity [2] | Activity [3] | Activity [4] | Activity [6] | Activity_index [7] | Activity [8] | Activity index [9] | Activity [10] | Activity [11] | Activity [12] | Activity [13] | Activity_index [14] | Activity [15] | Activity [16] | Activity index [17] | Activity [18] | Activity [19] | Activity [20] | also measured |
| --- | --- | --- | --- | --- | --- | --- | --- | --- | --- | --- | --- | --- | --- | --- | --- | --- | --- | --- | --- | --- | --- |
| 9.2 | C#CCOc1ccc(/C=C2\SC(=O)N(Cc3cccc([N+](=O)[O-])c3)C2=O)cc1OCC | Active | Active | Active | Active | Active | 85.2 | Active | 2540 | Active | Dose-dependent-effect | Non-toxic | Active | 164 | Active | Toxic | 2250 | Active | Active | Active | Activity [21]: Active; IC50 [22]: 5.15 µM; Activity [23]: Active; Activity_index [24]: 752; Activity [25]: Active; Activity_index [26]: 109 |
| 17.1 | C=CCOc1ccc(/C=C2\SC(=O)N(Cc3cccc([N+](=O)[O-])c3)C2=O)cc1OCC | Active | Active | Active | Active | Active | 97.6 | Active | 132 | Active | Dose-dependent-effect | Non-toxic | Active | 674 | Active | Toxic | 676 | Active | Active | Active | Activity [21]: Active; IC50 [22]: 9.8 µM; Activity [23]: Active; Activity_index [24]: 2242; Activity [25]: Active; Activity_index [26]: 797 |
